This is an account of results in ChEMBL document CHEMBL1123864, “Synthetic bovine prothrombin precursor 13-29 for studies of vitamin K dependent carboxylase” (J Med Chem, 1987).

Peptide text beside a SMILES is read from it. * marks the point of attachment. Boc = CC(C)(C)OC(=O)*; Acm = CC(=O)NC*

A word on the Km: it is the concentration of substrate that gives half-maximal velocity.

For series [1], the target named is T1, Vitamin K-dependent gamma-carboxylase (Rattus norvegicus) (UniProt O88496).
T1 sequence (whole entry): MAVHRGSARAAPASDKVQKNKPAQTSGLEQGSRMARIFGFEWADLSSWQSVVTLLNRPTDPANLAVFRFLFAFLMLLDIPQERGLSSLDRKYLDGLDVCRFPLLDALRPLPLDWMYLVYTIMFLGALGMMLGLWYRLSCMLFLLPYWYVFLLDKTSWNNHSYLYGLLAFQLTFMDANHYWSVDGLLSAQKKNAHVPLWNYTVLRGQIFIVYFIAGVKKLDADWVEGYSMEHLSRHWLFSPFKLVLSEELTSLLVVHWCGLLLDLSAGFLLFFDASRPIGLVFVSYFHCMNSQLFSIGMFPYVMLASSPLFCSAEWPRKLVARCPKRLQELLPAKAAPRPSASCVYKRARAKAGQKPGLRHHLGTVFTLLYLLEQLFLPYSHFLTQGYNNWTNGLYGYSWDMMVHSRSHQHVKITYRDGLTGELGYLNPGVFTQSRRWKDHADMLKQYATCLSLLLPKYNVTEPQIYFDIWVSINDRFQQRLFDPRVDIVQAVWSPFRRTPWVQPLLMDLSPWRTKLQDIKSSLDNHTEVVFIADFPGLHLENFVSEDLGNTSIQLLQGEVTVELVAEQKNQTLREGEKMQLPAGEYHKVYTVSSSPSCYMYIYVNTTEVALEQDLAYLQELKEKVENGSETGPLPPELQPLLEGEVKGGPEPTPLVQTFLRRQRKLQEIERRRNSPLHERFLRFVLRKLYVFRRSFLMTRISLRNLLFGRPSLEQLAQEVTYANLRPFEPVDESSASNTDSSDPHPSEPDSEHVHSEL
Put plainly: Substrate activity was determined for the rat liver microsomal vitamin K dependent carboxylase by dpm incorporation at 0.0625 mM. The method in brief: (§1)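 Rat liver microsomal carboxylase with the peptide as substrate. Incubations ran 60 min at 17 °C in duplicate and were averaged. Read-out was dpm incorporated, with the no-vitamin K blank subtracted. The enzyme requires oxygen, reduced vitamin K and carbon dioxide.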
In general terms: Liver microsomes are a subcellular fraction often used to study metabolism.

In series [2] the target is T1, Vitamin K-dependent gamma-carboxylase (Rattus norvegicus). Put plainly: Substrate activity was determined for the rat liver microsomal vitamin K dependent carboxylase by dpm incorporation at 0.25 mM. The method, boiled down: as §1
Series [3] shares this target. Put plainly: Substrate activity was determined for the rat liver microsomal vitamin K dependent carboxylase by dpm incorporation at 0.125 mM. The method, boiled down:
as §1

Series [4] shares this target. Description: Evaluated as substrate for the rat liver microsomal vitamin K dependent carboxylase by dpm incorporation at 0.125 mM. The method, boiled down: as §1
The target is the same in series [5]. Put plainly: Evaluated as substrate for the rat liver microsomal vitamin K dependent carboxylase by dpm incorporation at 0.0625 mM. The method, boiled down:
as §1

Series [6] shares this target. Description: Evaluated as substrate for the rat liver microsomal vitamin K dependent carboxylase by dpm incorporation at 0.25 mM. The method, boiled down:
as §1

Substrate in series [7]: CC(C)C[C@H]1NC(=O)[C@H](N)CSSC[C@@H](C(=O)O)NC(=O)[C@@H]2CCCN2C(=O)[C@@H](CCC(=O)O)NC(=O)[C@H](CCC(=O)O)NC1=O
Description: Binding affinity was evaluated for the compound against Vitamin K dependent carboxylase.

With `CC(=O)NCSC[C@H](NC(=O)[C@H](CCC(=O)O)NC(=O)[C@H](CCCN=C(N)N)NC(=O)[C@H](CCC(=O)O)NC(=O)[C@H](CC(C)C)NC(=O)[C@@H](N)CC(N)=O)C(=O)N[C@@H](CC(C)C)C(=O)N[C@@H](CCC(=O)O)C(=O)N[C@@H](CCC(=O)O)C(=O)N1CCC[C@H]1C(=O)N[C@@H](CSCNC(C)=O)C(=O)N[C@@H](CO)C(=O)N[C@@H](CCCN=C(N)N)C(=O)N[C@@H](CCC(=O)O)C(=O)N[C@@H](CCC(=O)O)C(=O)N[C@@H](C)C(=O)N[C@@H](Cc1ccccc1)C(=O)O` (H-NLEREC(Acm)LEEPC(Acm)SREEAF-OH), the Activity in series [1] worked out at 480; in series [2], 2380; in series [3], 920.

With `COC(=O)[C@H](CC(C)C)NC(=O)[C@H](CCC(=O)O)NC(=O)[C@H](CCC(=O)O)NC(=O)OC(C)(C)C` (Boc-Glu-Glu-Leu-OMe), the values for the Activity in series [4], in series [5] and in series [6] were 5770, 3020 and 11400, respectively.

Take `CC(C)C[C@H](NC(=O)[C@@H](N)CC(N)=O)C(=O)N[C@@H](CCC(=O)O)C(=O)N[C@@H](CCCN=C(N)N)C(=O)N[C@@H](CCC(=O)O)C(=O)N[C@@H]1CSSC[C@@H](C(=O)N[C@@H](CO)C(=O)N[C@@H](CCCN=C(N)N)C(=O)N[C@@H](CCC(=O)O)C(=O)N[C@@H](CCC(=O)O)C(=O)N[C@@H](C)C(=O)N[C@@H](Cc2ccccc2)C(=O)O)NC(=O)[C@@H]2CCCN2C(=O)[C@@H](CCC(=O)O)NC(=O)[C@H](CCC(=O)O)NC(=O)[C@@H](CC(C)C)NC1=O`: the Activity is 240 in series [1], 810 in series [2] and 480 in series [3].

B1: Vitamin K-dependent gamma-carboxylase (Rattus norvegicus), O88496 (protein)
chain: MAVHRGSARAAPASDKVQKNKPAQTSGLEQGSRMARIFGFEWADLSSWQSVVTLLNRPTDPANLAVFRFLFAFLMLLDIPQERGLSSLDRKYLDGLDVCRFPLLDALRPLPLDWMYLVYTIMFLGALGMMLGLWYRLSCMLFLLPYWYVFLLDKTSWNNHSYLYGLLAFQLTFMDANHYWSVDGLLSAQKKNAHVPLWNYTVLRGQIFIVYFIAGVKKLDADWVEGYSMEHLSRHWLFSPFKLVLSEELTSLLVVHWCGLLLDLSAGFLLFFDASRPIGLVFVSYFHCMNSQLFSIGMFPYVMLASSPLFCSAEWPRKLVARCPKRLQELLPAKAAPRPSASCVYKRARAKAGQKPGLRHHLGTVFTLLYLLEQLFLPYSHFLTQGYNNWTNGLYGYSWDMMVHSRSHQHVKITYRDGLTGELGYLNPGVFTQSRRWKDHADMLKQYATCLSLLLPKYNVTEPQIYFDIWVSINDRFQQRLFDPRVDIVQAVWSPFRRTPWVQPLLMDLSPWRTKLQDIKSSLDNHTEVVFIADFPGLHLENFVSEDLGNTSIQLLQGEVTVELVAEQKNQTLREGEKMQLPAGEYHKVYTVSSSPSCYMYIYVNTTEVALEQDLAYLQELKEKVENGSETGPLPPELQPLLEGEVKGGPEPTPLVQTFLRRQRKLQEIERRRNSPLHERFLRFVLRKLYVFRRSFLMTRISLRNLLFGRPSLEQLAQEVTYANLRPFEPVDESSASNTDSSDPHPSEPDSEHVHSEL
For B1, in series [7], the Michaelis-Menten constant (Km) was 3000 µM.
